According to ChEMBL document CHEMBL2311436, “Synthesis of acylated glycoconjugates as templates to investigate in vitro biopharmaceutical properties” (Bioorg Med Chem Lett, 2013):

How the values were obtained:
Liver microsomes [1] = test: In vitro intrinsic clearance in human liver microsomes assessed per milligram; type: ADME, Microsome
In short: (§1)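 Compounds were incubated with human liver microsomes, and mass spectrometry monitored parent loss and the appearance of mono-, di- and tri-acylated and fully deacylated hydrolysis products.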

Plasma = test: (§2) Degradation half life in human plasma; type: ADME, cell-free
In short: (§3)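 Compounds were incubated in human plasma at 37 °C, and ester hydrolysis was followed by mass spectrometry. Tri-, di- and mono-acylated intermediates and the fully deacylated product were tracked by their characteristic molecular weights.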

Liver microsomes [2] = test: In vitro intrinsic clearance in human liver microsomes assessed per milligram of protein in presence of NADPH; type: ADME, Microsome; in short: as §1
Albumin = Albumin (Homo sapiens, UniProt P02768); test: Binding affinity to human serum albumin by chromatographic HSA binding assay; type: ADME; conditions: isolated protein
In short: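 Protein binding was estimated from retention time on an immobilized human serum albumin (HSA) HPLC column, correlated against standard compounds with known protein binding values. This was used in place of equilibrium dialysis or ultrafiltration because the esters may deacylate under those conditions.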

[3] = as §2; type: ADME, cell-free; in short: as §3

Albumin, sequence (P02768 whole entry): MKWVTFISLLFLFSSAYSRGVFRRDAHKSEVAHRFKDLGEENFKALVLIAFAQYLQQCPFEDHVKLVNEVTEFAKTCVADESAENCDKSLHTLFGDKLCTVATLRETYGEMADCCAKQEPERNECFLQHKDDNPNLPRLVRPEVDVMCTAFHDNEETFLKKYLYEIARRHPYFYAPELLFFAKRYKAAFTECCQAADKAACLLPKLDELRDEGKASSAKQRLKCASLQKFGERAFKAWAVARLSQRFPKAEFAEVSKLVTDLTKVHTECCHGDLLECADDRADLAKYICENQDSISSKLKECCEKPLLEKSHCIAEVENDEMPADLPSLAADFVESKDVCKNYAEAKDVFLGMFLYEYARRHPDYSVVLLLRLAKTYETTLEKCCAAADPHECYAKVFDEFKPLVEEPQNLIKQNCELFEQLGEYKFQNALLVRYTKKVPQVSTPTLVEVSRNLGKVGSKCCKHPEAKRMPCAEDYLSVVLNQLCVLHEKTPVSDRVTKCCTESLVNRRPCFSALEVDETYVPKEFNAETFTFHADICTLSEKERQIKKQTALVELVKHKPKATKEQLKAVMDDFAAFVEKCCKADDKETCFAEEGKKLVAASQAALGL

SMILES | CLH (Liver microsomes [1]) | t1/2 (Plasma) | CLH (Liver microsomes [2]) | Activity (Albumin) [%] | half-life [3] [min]
CC(C)CC(=O)OC[C@H]1O[C@@H](n2cc(-c3ccccc3)nn2)[C@H](OC(=O)CC(C)C)[C@@H](OC(=O)CC(C)C)[C@@H]1OC(=O)CC(C)C | < 7 µL/min | Stable | < 7 µL/min | < 99 | 
CC(=O)OC[C@H]1O[C@@H](n2cc(-c3ccccc3)nn2)[C@H](OC(C)=O)[C@@H](OC(C)=O)[C@@H]1OC(C)=O | 423 µL/min |  | 397 µL/min | 59 | 55
OC[C@H]1O[C@@H](n2cc(-c3ccccc3)nn2)[C@H](O)[C@@H](O)[C@@H]1O | < 7 µL/min | Stable | < 7 µL/min | 19 | 

Second part, the compound after the results:

CLH (Liver microsomes [1]) | t1/2 (Plasma) | CLH (Liver microsomes [2]) | Activity (Albumin) [%] | half-life [3] [min] | SMILES
< 7 µL/min | Stable | < 7 µL/min | < 99 |  | CCCCC(=O)OC[C@H]1O[C@@H](n2cc(-c3ccccc3)nn2)[C@H](OC(=O)CCCC)[C@@H](OC(=O)CCCC)[C@@H]1OC(=O)CCCC
83 µL/min |  | 69 µL/min | 96 | 555 | CCCC(=O)OC[C@H]1O[C@@H](n2cc(-c3ccccc3)nn2)[C@H](OC(=O)CCC)[C@@H](OC(=O)CCC)[C@@H]1OC(=O)CCC
ND(Unstable) |  | ND(Unstable) | 88 | 26 | CCC(=O)OC[C@H]1O[C@@H](n2cc(-c3ccccc3)nn2)[C@H](OC(=O)CC)[C@@H](OC(=O)CC)[C@@H]1OC(=O)CC
